Reference: ChEMBL document CHEMBL3763147, “Small Molecule Inhibitors of Ca(2+)-S100B Reveal Two Protein Conformations” (J Med Chem, 2016)
Calls of active or inactive are those of the source. The rule behind the calls is not given here.

How the values were obtained:
[1] = Growth inhibition of human WM115 cells expressing high levels of S100-B by SYBR Green based fluorescence method; format: functional, cell-based; conditions: WM-115
[2] = biological target: T1, Protein S100-B (Rattus norvegicus) (UniProt P04631); test: Displacement of TAMRA-TRTK12 from recombinant rat calcium loaded S100-B at <1 mM by fluorescence polarization competition assay
T1 sequence (whole entry): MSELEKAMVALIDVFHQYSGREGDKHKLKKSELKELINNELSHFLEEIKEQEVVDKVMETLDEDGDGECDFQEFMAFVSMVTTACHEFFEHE

[3] = Growth inhibition of human WM115 cells expressing low levels of S100-B by SYBR Green based fluorescence method; format: functional, cell-based; conditions: WM-115
Protein S100-B [4] = biological target: T2, Protein S100-B (Rattus norvegicus, UniProt P04631); test: Displacement of TAMRA-TRTK12 from recombinant rat calcium loaded S100-B by fluorescence polarization competition assay
T2 sequence (P04631 whole entry): T1 sequence (whole entry)

Protein S100-B [5] = biological target: T2, Protein S100-B; test: Displacement of TAMRA-TRTK12 from recombinant rat calcium loaded S100-B by […] analysis
Protein S100-B [6] = biological target: T2, Protein S100-B; test: Binding affinity to recombinant rat calcium loaded S100-B by fluorescence spectrophotometric analysis
In short: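 Competition fluorescence polarization against 10 nM TAMRA-labelled TRTK12 peptide (CapZ residues 265–276) with 1 µM Ca2+-loaded rat S100B. Buffer: 50 mM HEPES pH 7.2, 100 mM KCl, 15 mM NaCl, 10 mM CaCl2, 0.01% Triton X-100, 0.5% DMSO. Compounds titrated from the highest concentration possible. Read at room temperature (ex 544/em 590 nm). KD calculated from the IC50 using the Nikolovska-Coleska equation.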

Protein S100-B [7] = biological target: T2, Protein S100-B; test: Binding affinity to recombinant rat calcium loaded S100-B by isothermal titration calorimetry

SMILES	Activity [2]	IC50 (Protein S100-B [4])	Kd (Protein S100-B [5])	Kd (Protein S100-B [6])	Kd (Protein S100-B [7])	EC50 [1]	EC50 [3]
c1cc(C2=NCCCCN2)ccc1OCCCCCCOc1ccc(C2=NCCCCN2)cc1	inactive	–	–	–	–	264 µM	301 µM
CCCN(CCCOc1ccc(C(=N)N)cc1)CCCOc1ccc(C(=N)N)cc1	–	–	–	–	–	864 µM	500 µM
c1cc(C2=NCCN2)ccc1OCCCCCCCCOc1ccc(C2=NCCN2)cc1	inactive	–	–	–	–	21.8 µM	24.3 µM
c1cc(C2=NCCCCN2)ccc1OCCCCCCCCOc1ccc(C2=NCCCCN2)cc1	inactive	–	–	–	–	5.4 µM	4.8 µM
c1cc(C2=NCCCCN2)ccc1OCCCCCCCOc1ccc(C2=NCCCCN2)cc1	inactive	–	–	–	–	7.8 µM	9.2 µM
c1cc(C2=NCCCN2)ccc1OCCCCCOc1ccc(C2=NCCCN2)cc1	inactive	–	–	–	–	203 µM	284 µM
N=C(N)c1ccc(OCCCN(CCCOc2ccc(C(=N)N)cc2)Cc2ccccc2)cc1	–	–	–	–	–	51.8 µM	41 µM
c1cc(C2=NCCCN2)ccc1OCCCCCCCOc1ccc(C2=NCCCN2)cc1	inactive	–	–	–	–	612 µM	289 µM
N=C(N)c1ccc(OCCCCCCCOc2ccc(C(=N)N)cc2)cc1 [HEPTAMIDINE]	–	–	–	–	–	11.5 µM	25.6 µM
c1cc(C2=NCCCN2)ccc1OCCCCCCCCOc1ccc(C2=NCCCN2)cc1	inactive	–	–	–	–	24.8 µM	37.9 µM
N=C(NC(=O)Nc1ccccc1)c1ccc(OCCCCCCCOc2ccc(C(=N)NC(=O)Nc3ccccc3)cc2)cc1	–	–	–	–	–	0.4 µM	0.5 µM
c1cc(C2=NCCCN2)ccc1OCCCCCCOc1ccc(C2=NCCCN2)cc1	inactive	–	–	–	–	44.1 µM	42.7 µM
c1cc(C2=NCCCCN2)ccc1OCCCCCOc1ccc(C2=NCCCCN2)cc1	inactive	–	–	–	–	20 µM	19 µM
N=C(N)c1ccc(OCCCCCCCCOc2ccc(C(=N)N)cc2)cc1	–	–	–	–	–	245 µM	234 µM
c1cc(C2=NCCN2)ccc1OCCCCCOc1ccc(C2=NCCN2)cc1	inactive	–	–	–	–	56.2 µM	38.9 µM

Continued, in another order:

Activity [2]	IC50 (Protein S100-B [4])	Kd (Protein S100-B [5])	Kd (Protein S100-B [6])	Kd (Protein S100-B [7])	SMILES	EC50 [1]	EC50 [3]
–	982 µM	89.5 µM	–	–	CNC(=O)NC(=N)c1ccc(OCCCCCCCOc2ccc(C(=N)NC(=O)NC)cc2)cc1	131 µM	146 µM
–	66.6 µM	6 µM	–	–	N=C(N)c1ccc(Oc2ccc(-c3cc4ccc(C(=N)N)cc4[nH]3)cc2)cc1	< 1 µM	< 1 µM
inactive	–	–	–	–	c1cc(C2=NCCN2)ccc1OCCCCCCOc1ccc(C2=NCCN2)cc1	52 µM	34.5 µM
–	18.3 µM	1.6 µM	–	–	N=C(NCCCCCCCN)c1ccc(OCCCCCCCCOc2ccc(C(=N)NCCCCCCCN)cc2)cc1	46.3 µM	45.8 µM
–	6.7 µM	0.5 µM	–	–	N=C(NCCCCCCCN)c1ccc(OCCCCCCCOc2ccc(C(=N)NCCCCCCCN)cc2)cc1	24.3 µM	25.4 µM
inactive	–	203 µM	–	–	c1cc(C2=NCCN2)ccc1OCCCCCCCOc1ccc(C2=NCCN2)cc1	32.2 µM	21.2 µM
–	–	–	44 µM	50 µM	N=C(N)c1ccc(OCCCCCOc2ccc(C(=N)N)cc2)cc1 [PENTAMIDINE]	16.3 µM	16.7 µM
–	51.1 µM	4.6 µM	–	–	N=C(NCCCCCN)c1ccc(OCCCCCOc2ccc(C(=N)NCCCCCN)cc2)cc1	–	–
